Results published in ChEMBL document CHEMBL3867454, “Corallocins A-C, Nerve Growth and Brain-Derived Neurotrophic Factor Inducing Metabolites from the Mushroom Hericium coralloides” (J Nat Prod, 2016).
≈ marks a conversion by molar mass, not a printed value. Calls of active or inactive are those of the source. The calls are words filed in the database; no cut-off is given here.

Assays:
[1] = system: 1321N1 (Homo sapiens); assay: Cytotoxicity against human 1321N1 cells assessed as induction of cell death measured after 24 hrs; settings: pooled result: one value given for 2 cell lines, strains, targets or settings
[2] = system: 1321-N1; assay: Induction of NGF secretion in human 1321N1 cells at 19.6 uM after 48 hrs; type: functional, cell-based
[3] = Upregulation of NGF expression in human 1321N1 cells at 19.6 uM measured after 6 hrs by semiquantitative RT-PCR analysis relative to DMSO-control; type: functional, cell-based
Procedure, shortened: (§1)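 1321N1 astrocytes were grown to confluence on 3.5 cm plates and switched to serum-free DMEM 24 h before compound addition. Primers were specific for GAPDH, NGF (189 bp) and BDNF (101 bp). PCR programs: GAPDH 20 cycles at 60 °C annealing; NGF 30 cycles at 61 °C; BDNF 30 cycles at 58 °C. Products were run on 1% or 2% agarose, with GAPDH as loading control and identity confirmed by sequencing. n = 3 independent experiments.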

[4] = Increase in BDNF expression in human 1321N1 cells at 19.6 uM measured after 6 hrs by semiquantitative RT-PCR analysis relative to DMSO-control; type: functional
Procedure, shortened: as §1

[5] = system: PC-12; assay: Intrinsic neurotrophic activity in rat PC12 cells in conditioned 1321N1 culture medium assessed as neurite outgrowth at 19.6 uM measured after 48 hrs by light microscopy method; type: functional, cell-based
[6] = system: 1321-N1; assay: Induction of NGF secretion in human 1321N1 cells at 57.8 uM after 48 hrs; type: functional, cell-based
[7] = Cytotoxicity against HUVEC measured after 5 days by MTT assay; type: functional, cell-based; settings: Homo sapiens, 120 h
[8] = Cytotoxicity against human MCF7 cells measured after 5 days by MTT assay; type: functional, cell-based; settings: MCF7, 120 h
Procedure, shortened: (§2)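 Compounds added from 30 μg/mL methanol stocks by serial dilution in 96-well plates. L929 was cultured in DMEM, MCF-7 and KB-3-1 in RPMI-1640, all with 10% FCS, 5% CO2, 37 °C, 5 days. Methanol was the negative control and epothilone A the positive control. IC50 values were derived from the dilution series.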

[9] = Increase in BDNF expression in human 1321N1 cells at 68.9 uM measured after 6 hrs by semiquantitative RT-PCR analysis relative to DMSO-control; type: functional
Procedure, shortened: as §1

[10] = Antifungal activity against Mucor plumbeus MUCL 49355 measured after 20 to 24 hrs by serial dilution assay; type: functional
[11] = Upregulation of NGF expression in human 1321N1 cells at 68.9 uM measured after 6 hrs by semiquantitative RT-PCR analysis relative to DMSO-control; type: functional, cell-based
Procedure, shortened: as §1

[12] = Cytotoxicity against mouse L929 cells measured after 5 days by MTT assay; type: functional, cell-based; settings: L929, 120 h
Procedure, shortened: as §2

[13] = Cytotoxicity against human KB-3-1cells measured after 5 days by MTT assay; type: functional, cell-based; settings: KB 3-1, 120 h
Procedure, shortened: as §2

[14] = Upregulation of NGF expression in human 1321N1 cells at 57.8 uM measured after 6 hrs by semiquantitative RT-PCR analysis relative to DMSO-control; type: functional, cell-based
Procedure, shortened: as §1

[15] = system: PC-12; assay: Intrinsic neurotrophic activity in rat PC12 cells in conditioned 1321N1 culture medium assessed as neurite outgrowth at 57.8 uM measured after 48 hrs by light microscopy method; type: functional, cell-based

| Structure (SMILES) | MNTC at 24 h [1] | Activity [2] | fold change (FC) [3] | fold change (FC) [4] | Activity [5] | Activity [6] | IC50 [7] | IC50 [8] | fold change (FC) [9] | MIC [10] | fold change (FC) [11] | IC50 [12] | IC50 [13] | fold change (FC) [14] | Activity [15] |
| --- | --- | --- | --- | --- | --- | --- | --- | --- | --- | --- | --- | --- | --- | --- | --- |
| COc1cc2c(c(O)c1C/C=C(\C)CCC=C(C)C)CN(CCc1c[nH]c3ccccc13)C2=O | 19.6 µM | Active | 5 | 1.9 | Active | Active | – | – | – | – | – | – | – | – | – |
| COc1cc2c(c(O)c1C/C=C(\C)CCC=C(C)C)CN(CCc1ccc(O)cc1)C2=O | 68.9 µM | – | – | – | – | – | 2.1 µM | 9.2 µM | 1.5 | 57.4 µM (≈ 25 µg/mL) | 2 | 14.7 µM | 11.5 µM | – | – |
| COc1cc2c(c(O)c1C/C=C(\C)CC/C=C(\C)C(=O)O)COC2=O | 57.8 µM | Active | – | – | – | Active | – | – | – | – | – | – | – | 3 | Active |
